Laboratory results reported in paper PMC6404779 (Nature medicine, 2018).

Experiments:
ARAF knockout MEF cells = assay: p-MEK/p-ERK in RAF knockout MEF cells; format: cell-based, Mouse; settings: 1hr
Outline: (§1)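 Wild-type control MEFs and ARAF, BRAF or CRAF knockout MEFs (from a conditional RAF knockout line) were exposed 1 hr to increasing test compound concentrations. Western blot measured p-MEK, MEK, p-ERK and ERK. p-MEK/MEK and p-ERK/ERK were quantified by densitometry, normalized to untreated cells and plotted as response curves (mean±s.d.). Cellular experiments were repeated at least three times.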

[1] = biological target: RAS-dependent full length CRAF dimers (Homo sapiens, UniProt P04049); assay: RAF dimer immunoprecipitation in 293H; format: cell-based; settings: concentrations as high as 10uM
Outline: (§2)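 293H cells with inducible NRAS Q61K co-expressed V5- and FLAG-tagged pairs: BRAF/BRAF, p61 BRAF/p61 BRAF, CRAF-V5/BRAF-FLAG, catC-V5/p61 BRAF-FLAG, CRAF/CRAF or catC/catC. Cells were exposed 1 hr to increasing test compound concentrations, and lysates were immunoprecipitated with anti-V5 agarose. Blots were probed with anti-V5/anti-FLAG. Pulled-down tagged proteins were quantified by densitometry, normalized to untreated cells and plotted as response curves; 3 independent repeats.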

p61 WT BRAF dimers = assay: ERK signaling in SKBR3 cells ectopically expressing RAF proteins; format: cell-based; settings: 1hr
Outline: (§3)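 SKBR3 cells (DMEM/F12 + 10% FBS) were transfected the day after seeding (Lipofectamine 2000, DNA:lipid 1:3) with plasmids for the indicated RAF proteins or empty pcDNA3. After 24 h, RAF-transfected cells got 1 uM lapatinib to suppress endogenous RAF activity; vector cells got DMSO. Test compound was then added at increasing doses for 1 hr. Protein expression and phosphorylation were read by Western blot; 3–4 independent repeats.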

[2] = system: RAS-dependent ARAF homo-or heterodimers; assay: RAF dimer immunoprecipitation in 293H; format: cell-based; settings: 1hr
[3] = system: NRAS Q61R activation of WT RAF dimers (SK-MEL-2); assay: p-ERK Western blot, 1 hr drug treatment; format: cell-based; settings: Homo sapiens, SK-MEL-2, read-out: IC50 for p-ERK in SK-MEL-2 cells
Outline: (§4)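 SK-MEL-2 (RPMI, 10% FBS) or primary keratinocytes (Dermal Cell Basal Medium + keratinocyte growth kit) were exposed 1 hr to 0–30,000 nM compound (nine points, 10 to 30,000 nM). Lysates were Western blotted, and p-ERK/total ERK was quantified by densitometry and normalized to untreated cells. IC50 is the concentration giving 50% inhibition on the response curve; n=4, mean±s.d.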

[4] = Tolerability in nude mice; format: in vivo; settings: doses up to 100mg/kg daily
[5] = system: RAS-independent truncated CRAF (Cat C) homodimers; assay: RAF dimer immunoprecipitation in 293H; format: cell-based; settings: concentrations as high as 10uM
Outline: as §2

[6] = system: Class 1 (BRAF V600 mutants) monomers (A375, SK-MEL-239 and MDST-8); assay: ERK signaling in a panel of cell lines, 1 hour; format: cell-based
[7] = system: WT RAS/RAF (primary keratinocytes); assay: p-ERK Western blot, 1 hr drug treatment; format: cell-based; settings: Keratinocyte, read-out: IC50 for p-ERK in keratinocytes
Outline: as §4

[8] = system: Class 3 BRAF mutant heterodimers; assay: RAF dimer immunoprecipitation in 293H cells; format: cell-based; settings: 1hr, increasing doses
[9] = system: HeLa cells (WT RAS and RAF) with CRAF overexpression; assay: ERK signaling in HeLa cells stably expressing RAF; format: cell-based; settings: 1hr
BRAF G466V PDX tumors = assay: Colorectal cancer PDX model; format: in vivo, NSG mice; settings: Cetuximab 50 mg/kg IP twice weekly, vemurafenib 75 mg/kg BID, PLX8394 50 mg/kg BID
[10] = system: HeLa cells (WT RAS and RAF) with BRAF overexpression; assay: ERK signaling in HeLa cells stably expressing RAF; format: cell-based; settings: 1hr
p61 BRAF V600E dimers = assay: ERK signaling in SKBR3 cells ectopically expressing RAF proteins; format: cell-based; settings: 1hr
Outline: as §3

[11] = system: Class 3 mutants (H508 and H1666); assay: ERK signaling in a panel of cell lines, 1 hour; format: cell-based
CRAF knockout MEF cells = assay: p-MEK/p-ERK in RAF knockout MEF cells; format: cell-based, Mouse; settings: 1hr
Outline: as §1

[12] = biological target: RAS-dependent full length BRAF/BRAF dimers (Homo sapiens, UniProt P15056); assay: RAF dimer immunoprecipitation in 293H; format: cell-based
RAS-dependent full length BRAF/BRAF dimers, sequence (P15056 whole entry): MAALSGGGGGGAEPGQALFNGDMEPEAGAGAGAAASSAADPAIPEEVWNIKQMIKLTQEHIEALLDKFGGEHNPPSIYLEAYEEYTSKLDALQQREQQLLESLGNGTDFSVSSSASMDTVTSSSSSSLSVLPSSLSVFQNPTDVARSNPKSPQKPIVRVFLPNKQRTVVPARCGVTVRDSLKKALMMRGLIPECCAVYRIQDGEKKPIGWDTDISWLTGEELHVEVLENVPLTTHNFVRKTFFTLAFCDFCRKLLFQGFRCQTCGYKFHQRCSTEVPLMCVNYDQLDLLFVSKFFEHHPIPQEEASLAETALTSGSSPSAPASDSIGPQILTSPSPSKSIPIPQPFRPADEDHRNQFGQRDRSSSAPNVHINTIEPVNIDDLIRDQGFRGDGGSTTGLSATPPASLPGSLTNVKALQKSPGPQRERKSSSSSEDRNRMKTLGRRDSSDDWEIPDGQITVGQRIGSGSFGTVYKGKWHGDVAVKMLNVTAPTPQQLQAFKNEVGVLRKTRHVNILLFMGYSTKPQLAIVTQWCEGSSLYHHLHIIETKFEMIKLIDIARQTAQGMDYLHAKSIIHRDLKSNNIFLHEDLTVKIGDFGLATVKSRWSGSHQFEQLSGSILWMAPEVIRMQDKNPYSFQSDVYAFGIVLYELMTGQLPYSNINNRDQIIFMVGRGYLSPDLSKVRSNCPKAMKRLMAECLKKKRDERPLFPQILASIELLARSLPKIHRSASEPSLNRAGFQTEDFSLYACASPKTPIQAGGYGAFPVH

RAS-dependent full length CRAF dimers, sequence (P04049 whole entry): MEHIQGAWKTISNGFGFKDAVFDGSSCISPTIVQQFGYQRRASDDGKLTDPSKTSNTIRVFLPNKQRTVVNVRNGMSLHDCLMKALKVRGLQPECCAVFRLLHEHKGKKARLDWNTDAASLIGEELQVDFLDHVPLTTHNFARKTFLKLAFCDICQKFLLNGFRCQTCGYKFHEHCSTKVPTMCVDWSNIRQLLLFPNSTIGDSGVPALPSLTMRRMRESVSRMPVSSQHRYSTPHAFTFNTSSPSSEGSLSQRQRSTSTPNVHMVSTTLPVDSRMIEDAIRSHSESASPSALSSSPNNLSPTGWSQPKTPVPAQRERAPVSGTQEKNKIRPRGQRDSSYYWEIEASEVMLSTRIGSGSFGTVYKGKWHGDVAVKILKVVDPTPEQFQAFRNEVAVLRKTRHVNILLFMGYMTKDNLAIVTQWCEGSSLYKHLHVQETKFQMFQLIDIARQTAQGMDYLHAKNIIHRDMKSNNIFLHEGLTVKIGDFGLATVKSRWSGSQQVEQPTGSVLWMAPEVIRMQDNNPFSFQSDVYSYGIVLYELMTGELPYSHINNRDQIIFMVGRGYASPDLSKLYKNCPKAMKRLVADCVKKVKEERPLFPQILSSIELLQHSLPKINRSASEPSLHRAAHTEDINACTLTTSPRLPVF
RAS-dependent full length CRAF dimers, sequence (P04049 whole entry): as above

O=C(c1c(F)ccc(NS(=O)(=O)N2CC[C@@H](F)C2)c1F)c1c[nH]c2ncc(-c3cnc(C4CC4)nc3)cc12 [PLX8394]
effect on ERK signaling, ARAF knockout (ARAF knockout MEF cells): minimal effects
effect on full length CRAF dimer levels [1]: no effect
doses required to inhibit p61 WT BRAF dimers (p61 WT BRAF dimers): 300 to 1000 nM
disruption of ARAF homo- or heterodimers [2]: didn’t disrupt
IC50 [3]: > 20 µM
tolerability [4]: well tolerated
effect on truncated CRAF (Cat C) homodimer levels [5]: no effect
concentrations inhibiting ERK signaling driven by Class 1 monomers [6]: 30 to 100 nM
IC50 [7]: > 20 µM
disruption of Class 3 BRAF mutant heterodimers [8]: disrupts
effect on ERK signaling, CRAF overexpression [9]: activated the pathway
response of ERK signaling and tumor growth (BRAF G466V PDX tumors): insensitive
effect on ERK signaling, BRAF overexpression [10]: sensitized ERK signaling to inhibition
doses required to inhibit p61 BRAF V600E dimers (p61 BRAF V600E dimers): 100 to 300 nM
concentrations inhibiting Class 3 mutants driven signaling [11]: 1 to 10 µM
effect on ERK signaling, CRAF-knockout (CRAF knockout MEF cells): inhibited signaling
IC50 [12]: 0.1 to 0.3 µM
time to reduction in BRAF-containing dimers after drug treatment ([12]; 1uM, 293H cells): ≤ 15 min
